Assays:
[1] = Stability in pH 7.4 PBS buffer at 1 mM after 1 hr by HPLC analysis; assay type: physicochemical; details: read-out: Stability
Summary of the method: (§1)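 Compound in DMSO added to 1x PBS adjusted with HCl/NaOH to pH 6.5, 7.4 or 8.0, giving about 1 mM final. Sulfonyl fluoride hydrolysis followed by analytical HPLC over 12 h. Peak measured right after buffer addition set as 0 h reference. Reported as residual % of intact R-SO2F.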

[2] = Stability in pH 7.4 PBS buffer at 1 mM after 6 hrs by HPLC analysis; assay type: physicochemical; details: read-out: Stability; summary of the method: as §1
Homo sapiens [3] = species on record: Homo sapiens; assay: Selectivity ratio of IC50 for human 20S constitutive proteasome beta-5 to IC50 for human 20S constitutive proteasome beta-2
[4] = target: T1, Proteasome Macropain subunit MB1 (Homo sapiens, UniProt P28074); assay: Inhibition of human 20S constitutive proteasome beta-5 using Suc-LLVY-AMC as substrate after 60 mins by fluorescence assay
T1 sequence (P28074 whole entry): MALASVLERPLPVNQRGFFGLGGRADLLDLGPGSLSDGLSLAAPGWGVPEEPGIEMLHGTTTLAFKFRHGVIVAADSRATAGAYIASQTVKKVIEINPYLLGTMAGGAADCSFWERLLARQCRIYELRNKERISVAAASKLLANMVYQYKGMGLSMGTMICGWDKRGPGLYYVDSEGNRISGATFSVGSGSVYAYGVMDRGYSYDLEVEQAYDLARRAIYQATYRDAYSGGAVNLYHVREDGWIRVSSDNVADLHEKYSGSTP
Summary of the method: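 Inhibitors preincubated 60 min at ambient temperature with shaking, final concentrations 0.1 nM–400 µM. Fluorogenic substrate at final 100 µM. Duplicates, three repetitions. IC50 obtained from a Hill-equation fit of % residual activity against log concentration.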

[5] = Stability in pH 6.5 PBS buffer at 1 mM after 12 hrs by HPLC analysis; assay type: physicochemical; details: read-out: Stability; summary of the method: as §1
[6] = Stability in pH 8 PBS buffer at 1 mM after 2 hrs by HPLC analysis; assay type: physicochemical; details: read-out: Stability; summary of the method: as §1
[7] = target: T2, Proteasome subunit beta type-8 (Homo sapiens, UniProt P28062); assay: Inhibition of human 20S immunoproteasome beta-5 using Suc-LLVY-AMC as substrate after 60 mins by fluorescence assay
T2 sequence (P28062 whole entry): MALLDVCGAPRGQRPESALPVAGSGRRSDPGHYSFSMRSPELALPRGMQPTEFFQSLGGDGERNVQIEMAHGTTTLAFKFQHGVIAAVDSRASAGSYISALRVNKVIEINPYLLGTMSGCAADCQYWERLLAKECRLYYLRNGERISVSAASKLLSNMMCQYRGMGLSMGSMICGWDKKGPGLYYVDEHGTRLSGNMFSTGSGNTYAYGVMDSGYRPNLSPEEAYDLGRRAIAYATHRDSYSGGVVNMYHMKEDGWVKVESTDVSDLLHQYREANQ
Summary of the method: (§2)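 Purified 20S proteasome (final 2.5 nM) in kit assay buffer. Inhibitors preincubated 60 min at ambient temperature with shaking, final concentrations 0.1 nM–400 µM. Fluorogenic substrate at final 100 µM. Fluorescence (ex 360 nm, em 460 nm) read kinetically for 2 h at 25 °C. Duplicates, three repetitions. IC50 obtained from a Hill-equation fit of % residual activity against log concentration.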

[8] = target: T3, Proteasome subunit beta type-10 (Homo sapiens, UniProt P40306); assay: Inhibition of human 20S immunoproteasome beta-2 using Bz-VGR-AMC as substrate after 60 mins by fluorescence assay; summary of the method: as §2
T3 sequence (P40306 whole entry): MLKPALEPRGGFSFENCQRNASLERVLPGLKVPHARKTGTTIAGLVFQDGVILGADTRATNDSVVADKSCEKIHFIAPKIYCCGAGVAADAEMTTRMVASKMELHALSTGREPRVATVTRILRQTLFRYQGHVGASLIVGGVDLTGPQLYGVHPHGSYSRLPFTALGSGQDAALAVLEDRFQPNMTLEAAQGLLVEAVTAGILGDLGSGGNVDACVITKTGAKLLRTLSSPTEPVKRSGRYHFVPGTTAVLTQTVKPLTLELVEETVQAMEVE

Homo sapiens [9] = species on record: Homo sapiens; assay: Selectivity ratio of IC50 for human 20S immunoproteasome beta-5 to IC50 for human 20S immunoproteasome beta-2

SMILES | remaining at 1 h, 1000 µM [1] | remaining at 6 h, 1000 µM [2] | Ratio IC50 (Homo sapiens [3]) | IC50 [4] | remaining at 12 h, 1000 µM [5] | remaining at 2 h, 1000 µM [6] | IC50 [7] | IC50 [8] | Ratio IC50 (Homo sapiens [9])
CC(=O)N[C@@H](Cc1ccccc1)C(=O)N[C@@H](CC(C)C)C(=O)N[C@@H](CC(C)C)C(=O)N[C@@H](Cc1ccc(N)cc1)CS(=O)(=O)F | 90% | ≥ 50% | 0.1 | 0.21 µM | 75% | 50% | – | – | –
CC(C)C[C@H](NC(=O)[C@H](Cc1ccccc1)N=[N+]=[N-])C(=O)N[C@@H](CC(C)C)C(=O)N[C@H](/C=C/S(C)(=O)=O)Cc1ccc(CN)cc1 | – | – | – | – | – | – | 1.8 µM | 0.0275 µM | –
CC(C)C[C@H](NC(=O)[C@H](Cc1ccccc1)N=[N+]=[N-])C(=O)N[C@@H](CC(C)C)C(=O)N[C@@H](Cc1ccc(N)cc1)CS(=O)(=O)F | 90% | ≥ 50% | – | – | 75% | 50% | – | – | –
CC(C)C[C@H](NC(=O)[C@H](CC(C)C)NC(=O)[C@@H](N)Cc1ccccc1)C(=O)N[C@@H](Cc1ccc(CN)cc1)CS(=O)(=O)F | 90% | ≥ 50% | 900 | 125 µM | 75% | 50% | 137 µM | 0.36 µM | 380
CC(C)C[C@H](NC(=O)[C@H](Cc1ccccc1)N=[N+]=[N-])C(=O)N[C@@H](CC(C)C)C(=O)N[C@@H](CCCNC(=N)N)CS(=O)(=O)F | 90% | ≥ 50% | 110 | 39 µM | 75% | 50% | – | – | –
CC(C)C[C@H](NC(=O)[C@H](CC(C)C)NC(=O)[C@@H](N)Cc1ccccc1)C(=O)N[C@@H](CCCNC(=N)N)CS(=O)(=O)F | 90% | ≥ 50% | 560 | 140 µM | 75% | 50% | > 100 µM | 0.21 µM | > 1000
CC(C)C[C@H](NC(=O)[C@H](CC(C)C)NC(=O)[C@@H](N)Cc1ccccc1)C(=O)N[C@@H](CCCCN)CS(=O)(=O)F | 90% | ≥ 50% | > 1000 | > 100 µM | 75% | 50% | > 100 µM | 0.3 µM | > 1000
CC(=O)N[C@@H](Cc1ccccc1)C(=O)N[C@@H](CC(C)C)C(=O)N[C@@H](CC(C)C)C(=O)N[C@@H](CCCNC(=N)N)CS(=O)(=O)F | 90% | ≥ 50% | 70 | 69 µM | 75% | 50% | – | – | –
CC(C)C[C@H](NC(=O)[C@H](CC(C)C)NC(=O)[C@@H](N)Cc1ccccc1)C(=O)N[C@@H](Cc1ccc(N)cc1)CS(=O)(=O)F | 90% | ≥ 50% | 4.3 | 0.95 µM | 75% | 50% | 0.45 µM | 0.2 µM | 2.3
CC(C)C[C@H](NC(=O)[C@H](CC(C)C)NC(=O)[C@H](Cc1ccccc1)NC(=O)OCc1ccccc1)C(=O)N[C@@H](CCCNC(=N)N)CS(=O)(=O)F | 90% | ≥ 50% | 45 | 6.7 µM | 75% | 50% | 6.7 µM | 0.4 µM | 17
CC(=O)N[C@@H](Cc1ccccc1)C(=O)N[C@@H](CC(C)C)C(=O)N[C@@H](CC(C)C)C(=O)N[C@@H](Cc1ccc(CN)cc1)CS(=O)(=O)F | 90% | ≥ 50% | 150 | 18 µM | 75% | 50% | 17.2 µM | 0.395 µM | 44
CC(=O)N[C@@H](Cc1ccccc1)C(=O)N[C@@H](CC(C)C)C(=O)N[C@@H](CC(C)C)C(=O)N[C@@H](CCCCN)CS(=O)(=O)F | 90% | ≥ 50% | 300 | > 100 µM | 75% | 50% | – | – | –
CC(C)C[C@H](NC(=O)[C@H](Cc1ccccc1)N=[N+]=[N-])C(=O)N[C@@H](CC(C)C)C(=O)N[C@@H](CCCCN)CS(=O)(=O)F | 90% | ≥ 50% | 96 | 67 µM | 75% | 50% | – | – | –
CC(C)C[C@H](NC(=O)[C@H](Cc1ccccc1)N=[N+]=[N-])C(=O)N[C@@H](CC(C)C)C(=O)N[C@@H](Cc1ccc(CN)cc1)CS(=O)(=O)F | 90% | ≥ 50% | 66 | 8.9 µM | 75% | 50% | 3.1 µM | 0.13 µM | 24
CC(C)C[C@H](NC(=O)OCc1ccccc1)C(=O)N[C@@H](CC(C)C)C(=O)N[C@@H](CC(C)C)C(=O)N[C@@H](CCCNC(=N)N)CS(=O)(=O)F | 90% | ≥ 50% | 50 | 10 µM | 75% | 50% | 14 µM | 1.11 µM | 13
CC(C)C[C@H](NC(=O)[C@H](CC(C)C)NC(=O)[C@H](Cc1ccccc1)NC(=O)OC(C)(C)C)C(=O)N[C@@H](CCCNC(=N)N)CS(=O)(=O)F | 90% | ≥ 50% | 40 | 27.8 µM | 75% | 50% | – | – | –

Source: ChEMBL document CHEMBL4118199 (J Med Chem, 2018)
